The results in this text go back to ChEMBL document CHEMBL3425440, “ent-Kaurane Diterpenoids from Chinese Liverworts and Their Antitumor Activities through Michael Addition As Detected in Situ by a Fluorescence Probe” (J Med Chem, 2015).

Some results are limits rather than exact numbers.

The first experiment deals with NCI-H1299. Kind of experiment: Cytotoxicity against human NCI-H1299 cells assessed as cell viability after 24 hrs by MTT assay. The experiment is classed as functional, cell-based. The settings on record: NCI-H1299, 24 h. Put shortly:
(§1)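 Cells grown to about 50−70% confluence at 37 °C, 5% CO2, then exposed to compounds 24 h (DMSO vehicle control, cisplatin positive control). MTT (5 mg/mL stock) added for 4 h, formazan dissolved in DMSO, absorbance read at 570 nm. IC50 derived from percent viability; at least three independent experiments, mean ± SD.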
A general note: Formazan colour is commonly taken as a measure of viable cells.
Broadly, the IC50 is the concentration that inhibits the measured activity by half. In the case of `C=C1[C@@H]2C[C@H](O)[C@H]3[C@]4(C)CCCC(C)(C)[C@H]4CC[C@]3(C2)[C@@H]1O`, the IC50 was greater than 50 µM.

As for `C[C@H]1C(=O)[C@@]23CC[C@@H]4C(C)(C)CCC[C@@]4(C)C2=CC[C@]1(O)C3`, the IC50 was greater than 50 µM.

Consider `C=C1C[C@]23C[C@H]1CC[C@H]2[C@@]1(C)[C@H](C[C@H]3O)C(C)(C)CC[C@@H]1O`, for which the IC50 was greater than 50 µM.

For the molecule `C=C1C(=O)[C@@]23CC[C@@H]4[C@@](C)(CO)CCC[C@@]4(C)C2=CC[C@@H]1C3`, the IC50 was 14.5 µM.

A further experiment deals with K562. Kind of experiment: Cytotoxicity against human K562 cells assessed as cell viability after 24 hrs by MTT assay. The class given is functional, cell-based. The settings on record: K562, 24 h. Put shortly: as §1
With `C=C1[C@@H]2C[C@H](O)[C@H]3[C@]4(C)CCCC(C)(C)[C@H]4CC[C@]3(C2)[C@@H]1O`, the IC50 is greater than 50 µM.

On to `C[C@H]1C(=O)[C@@]23CC[C@@H]4C(C)(C)CCC[C@@]4(C)C2=CC[C@]1(O)C3`, for which the IC50 was greater than 50 µM.

Take `C=C1C[C@]23C[C@H]1CC[C@H]2[C@@]1(C)[C@H](C[C@H]3O)C(C)(C)CC[C@@H]1O`: the IC50 is greater than 50 µM.

On to `C=C1C(=O)[C@@]23CC[C@@H]4[C@@](C)(CO)CCC[C@@]4(C)C2=CC[C@@H]1C3`, for which the IC50 came out at 13.8 µM.

Tested on in the next experiment: not listed separately
As to the kind of experiment: Cytotoxicity against human PC3 cells assessed as cell viability after 24 hrs by MTT assay. The experiment is classed as functional, cell-based. The settings on record: PC-3, 24 h. The gist of the method: as §1
Consider `C=C1[C@@H]2C[C@H](O)[C@H]3[C@]4(C)CCCC(C)(C)[C@H]4CC[C@]3(C2)[C@@H]1O`, for which the IC50 is greater than 50 µM.

With `C[C@H]1C(=O)[C@@]23CC[C@@H]4C(C)(C)CCC[C@@]4(C)C2=CC[C@]1(O)C3`, the concentration for half-maximal inhibition (IC50) was greater than 50 µM.

As to `C=C1C[C@]23C[C@H]1CC[C@H]2[C@@]1(C)[C@H](C[C@H]3O)C(C)(C)CC[C@@H]1O`, the IC50 was greater than 50 µM.

`C=C1C(=O)[C@@]23CC[C@@H]4[C@@](C)(CO)CCC[C@@]4(C)C2=CC[C@@H]1C3`: the IC50 is 21.5 µM.

Tested on in a further experiment: not listed separately
Kind of experiment: Cytotoxicity against human SKOV3 cells assessed as cell viability after 24 hrs by MTT assay. The experiment is classed as functional, cell-based. The settings on record: SK-OV-3, 24 h. The gist of the method: as §1
Take `C=C1[C@@H]2C[C@H](O)[C@H]3[C@]4(C)CCCC(C)(C)[C@H]4CC[C@]3(C2)[C@@H]1O`: the IC50 is greater than 50 µM.

With `C[C@H]1C(=O)[C@@]23CC[C@@H]4C(C)(C)CCC[C@@]4(C)C2=CC[C@]1(O)C3`, the IC50 was greater than 50 µM.

In the case of `C=C1C[C@]23C[C@H]1CC[C@H]2[C@@]1(C)[C@H](C[C@H]3O)C(C)(C)CC[C@@H]1O`, the IC50 is greater than 50 µM.

For `C=C1C(=O)[C@@]23CC[C@@H]4[C@@](C)(CO)CCC[C@@]4(C)C2=CC[C@@H]1C3`, the IC50 was 22.3 µM.

Tested on in a further experiment: not listed separately
Kind of experiment: Cytotoxicity against human RWPE1 cells assessed as cell viability after 24 hrs by MTT assay. The experiment is classed as cell-based. The settings on record: RWPE-1, 24 h. The gist of the method: as §1
Turning to `C=C1[C@@H]2C[C@H](O)[C@H]3[C@]4(C)CCCC(C)(C)[C@H]4CC[C@]3(C2)[C@@H]1O`, the IC50 is greater than 50 µM.

For `C[C@H]1C(=O)[C@@]23CC[C@@H]4C(C)(C)CCC[C@@]4(C)C2=CC[C@]1(O)C3`, the IC50 is greater than 50 µM.

On to `C=C1C[C@]23C[C@H]1CC[C@H]2[C@@]1(C)[C@H](C[C@H]3O)C(C)(C)CC[C@@H]1O`, for which the IC50 was greater than 50 µM.

`C=C1C(=O)[C@@]23CC[C@@H]4[C@@](C)(CO)CCC[C@@]4(C)C2=CC[C@@H]1C3`: the IC50 turned out to be 39.3 µM.

Tested on in a further experiment: not listed separately
Kind of experiment: Cytotoxicity against human SH-SY5Y cells assessed as cell viability after 24 hrs by MTT assay. The experiment is classed as functional, cell-based.
Settings: not given
The gist of the method:
as §1
For `C=C1[C@@H]2C[C@H](O)[C@H]3[C@]4(C)CCCC(C)(C)[C@H]4CC[C@]3(C2)[C@@H]1O`, the IC50 is greater than 50 µM.

With `C[C@H]1C(=O)[C@@]23CC[C@@H]4C(C)(C)CCC[C@@]4(C)C2=CC[C@]1(O)C3`, the IC50 was greater than 50 µM.

On to `C=C1C[C@]23C[C@H]1CC[C@H]2[C@@]1(C)[C@H](C[C@H]3O)C(C)(C)CC[C@@H]1O`, for which the IC50 is greater than 50 µM.

Turning to `C=C1C(=O)[C@@]23CC[C@@H]4[C@@](C)(CO)CCC[C@@]4(C)C2=CC[C@@H]1C3`, the IC50 was 9.8 µM.

Tested on in a further experiment: not listed separately
As to the kind of experiment: Cytotoxicity against human T24 cells assessed as cell viability after 24 hrs by MTT assay. The class given is functional, cell-based. The settings on record: T-24, 24 h. The gist of the method: as §1
`C=C1[C@@H]2C[C@H](O)[C@H]3[C@]4(C)CCCC(C)(C)[C@H]4CC[C@]3(C2)[C@@H]1O`: the IC50 was greater than 50 µM.

Consider `C[C@H]1C(=O)[C@@]23CC[C@@H]4C(C)(C)CCC[C@@]4(C)C2=CC[C@]1(O)C3`, for which the IC50 is greater than 50 µM.

Turning to `C=C1C[C@]23C[C@H]1CC[C@H]2[C@@]1(C)[C@H](C[C@H]3O)C(C)(C)CC[C@@H]1O`, the IC50 was greater than 50 µM.

Turning to `C=C1C(=O)[C@@]23CC[C@@H]4[C@@](C)(CO)CCC[C@@]4(C)C2=CC[C@@H]1C3`, the IC50 was found to be 17.7 µM.

The test system of a further experiment is LoVo. As to the kind of experiment: Cytotoxicity against human LoVo cells assessed as cell viability after 24 hrs by MTT assay. The class given is functional, cell-based.
Settings: not given
The gist of the method:
as §1
With `C=C1[C@@H]2C[C@H](O)[C@H]3[C@]4(C)CCCC(C)(C)[C@H]4CC[C@]3(C2)[C@@H]1O`, the IC50 was greater than 50 µM.

In the case of `C[C@H]1C(=O)[C@@]23CC[C@@H]4C(C)(C)CCC[C@@]4(C)C2=CC[C@]1(O)C3`, the IC50 is greater than 50 µM.

In the case of `C=C1C[C@]23C[C@H]1CC[C@H]2[C@@]1(C)[C@H](C[C@H]3O)C(C)(C)CC[C@@H]1O`, the IC50 was greater than 50 µM.

In the case of `C=C1C(=O)[C@@]23CC[C@@H]4[C@@](C)(CO)CCC[C@@]4(C)C2=CC[C@@H]1C3`, the IC50 was 11.2 µM.

The next experiment has as its system MDA-MB-231. Kind of experiment: Cytotoxicity against human MDA-MB-231 cells assessed as cell viability after 24 hrs by MTT assay. The settings on record: MDA-MB-231, 24 h. The experiment is classed as functional, cell-based. Put shortly: as §1
For the molecule `C=C1[C@@H]2C[C@H](O)[C@H]3[C@]4(C)CCCC(C)(C)[C@H]4CC[C@]3(C2)[C@@H]1O`, the IC50 was greater than 50 µM.

For `C[C@H]1C(=O)[C@@]23CC[C@@H]4C(C)(C)CCC[C@@]4(C)C2=CC[C@]1(O)C3`, the IC50 is greater than 50 µM.

Turning to `C=C1C[C@]23C[C@H]1CC[C@H]2[C@@]1(C)[C@H](C[C@H]3O)C(C)(C)CC[C@@H]1O`, the IC50 was greater than 50 µM.

For the molecule `C=C1C(=O)[C@@]23CC[C@@H]4[C@@](C)(CO)CCC[C@@]4(C)C2=CC[C@@H]1C3`, the IC50 was found to be 32 µM.

A further experiment relates to DU-145. As to the kind of experiment: Cytotoxicity against human DU145 cells assessed as cell viability after 24 hrs by MTT assay. The class given is functional, cell-based. The settings on record: DU-145, 24 h. Put shortly: as §1
`C=C1[C@@H]2C[C@H](O)[C@H]3[C@]4(C)CCCC(C)(C)[C@H]4CC[C@]3(C2)[C@@H]1O`: the IC50 was greater than 50 µM.

On to `C[C@H]1C(=O)[C@@]23CC[C@@H]4C(C)(C)CCC[C@@]4(C)C2=CC[C@]1(O)C3`, for which the IC50 is greater than 50 µM.

Consider `C=C1C[C@]23C[C@H]1CC[C@H]2[C@@]1(C)[C@H](C[C@H]3O)C(C)(C)CC[C@@H]1O`, for which the IC50 was greater than 50 µM.

For the molecule `C=C1C(=O)[C@@]23CC[C@@H]4[C@@](C)(CO)CCC[C@@]4(C)C2=CC[C@@H]1C3`, the IC50 worked out at 31 µM.

A further experiment has as its system LNCaP. Kind of experiment: Cytotoxicity against human LNCAP cells assessed as cell viability after 24 hrs by MTT assay. The class given is functional, cell-based.
Settings: not given
Put shortly: as §1
For the molecule `C=C1[C@@H]2C[C@H](O)[C@H]3[C@]4(C)CCCC(C)(C)[C@H]4CC[C@]3(C2)[C@@H]1O`, the IC50 was greater than 50 µM.

Regarding `C[C@H]1C(=O)[C@@]23CC[C@@H]4C(C)(C)CCC[C@@]4(C)C2=CC[C@]1(O)C3`, the IC50 is greater than 50 µM.

As to `C=C1C[C@]23C[C@H]1CC[C@H]2[C@@]1(C)[C@H](C[C@H]3O)C(C)(C)CC[C@@H]1O`, the IC50 is greater than 50 µM.

In the case of `C=C1C(=O)[C@@]23CC[C@@H]4[C@@](C)(CO)CCC[C@@]4(C)C2=CC[C@@H]1C3`, the IC50 came out at 16.3 µM.

Tested on in the next experiment: not listed separately
As to the kind of experiment: Cytotoxicity against human Saos2 cells assessed as cell viability after 24 hrs by MTT assay. The class given is functional, cell-based. The settings on record: SAOS-2, 24 h. Put shortly: as §1
Consider `C=C1[C@@H]2C[C@H](O)[C@H]3[C@]4(C)CCCC(C)(C)[C@H]4CC[C@]3(C2)[C@@H]1O`, for which the IC50 is greater than 50 µM.

On to `C[C@H]1C(=O)[C@@]23CC[C@@H]4C(C)(C)CCC[C@@]4(C)C2=CC[C@]1(O)C3`, for which the IC50 was greater than 50 µM.

For the molecule `C=C1C[C@]23C[C@H]1CC[C@H]2[C@@]1(C)[C@H](C[C@H]3O)C(C)(C)CC[C@@H]1O`, the IC50 is greater than 50 µM.

For `C=C1C(=O)[C@@]23CC[C@@H]4[C@@](C)(CO)CCC[C@@]4(C)C2=CC[C@@H]1C3`, the IC50 is 14 µM.

Tested on in another experiment: not listed separately
Kind of experiment: Cytotoxicity against human A172 cells assessed as cell viability after 24 hrs by MTT assay. The class given is functional, cell-based. The settings on record: A 172, 24 h. The gist of the method:
as §1
Turning to `C=C1[C@@H]2C[C@H](O)[C@H]3[C@]4(C)CCCC(C)(C)[C@H]4CC[C@]3(C2)[C@@H]1O`, the IC50 was greater than 50 µM.

As to `C[C@H]1C(=O)[C@@]23CC[C@@H]4C(C)(C)CCC[C@@]4(C)C2=CC[C@]1(O)C3`, the IC50 is greater than 50 µM.

For the molecule `C=C1C[C@]23C[C@H]1CC[C@H]2[C@@]1(C)[C@H](C[C@H]3O)C(C)(C)CC[C@@H]1O`, the IC50 was greater than 50 µM.

As to `C=C1C(=O)[C@@]23CC[C@@H]4[C@@](C)(CO)CCC[C@@]4(C)C2=CC[C@@H]1C3`, the IC50 was found to be 20.3 µM.

Tested on in another experiment: not listed separately
As to the kind of experiment: Cytotoxicity against human HL60 cells assessed as cell viability after 24 hrs by MTT assay. The settings on record: HL-60, 24 h. The experiment is classed as functional, cell-based. The gist of the method:
as §1
In the case of `C=C1[C@@H]2C[C@H](O)[C@H]3[C@]4(C)CCCC(C)(C)[C@H]4CC[C@]3(C2)[C@@H]1O`, the IC50 was greater than 50 µM.

As to `C[C@H]1C(=O)[C@@]23CC[C@@H]4C(C)(C)CCC[C@@]4(C)C2=CC[C@]1(O)C3`, the IC50 was greater than 50 µM.

`C=C1C[C@]23C[C@H]1CC[C@H]2[C@@]1(C)[C@H](C[C@H]3O)C(C)(C)CC[C@@H]1O`: the IC50 is greater than 50 µM.

As to `C=C1C(=O)[C@@]23CC[C@@H]4[C@@](C)(CO)CCC[C@@]4(C)C2=CC[C@@H]1C3`, the IC50 came out at 4.7 µM.
